The target in test [1] is T1, Toll-like receptor 1/2 (Homo sapiens, UniProt O60603+Q15399). Kind of test: Agonist activity at TLR1/TLR2 in human THP-1 derived macrophages assessed as stimulation of TNF alpha release measured for 4 hrs by ELISA based assay. It is filed as cell-based. Summed up:
(§1)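 THP-1 cells differentiated with 100 nM PMA in RPMI/10% FBS for 24 h, washed, then rested 24 h in fresh medium. Seeded at 0.5 × 10⁵ cells/well and exposed to graded compound concentrations for 4 h, with final DMSO held at 0.1%. LPS served as positive control and DMSO as negative control. Supernatant human TNF-α was read by ELISA. EC50 from duplicate means.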

The test system of test [2] is Mus musculus. As to the kind of experiment: Immuno-adjuvant activity in C57BL/6J mouse assessed as increase in level of OVA specific Goat Anti-Mouse IgG-HRP antibody at 10 mg/kg, IM co-treated with ovalbumin at 5 mg/kg incubated for 1 hrs measured on day 14 by ELISA. The format is functional, organism-based. Summed up: (§2)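 Female 8-week C57BL/6J mice (ca. 20 g) given i.m. 200 μg (10 mg/kg) agonist mixed with 100 μg OVA (5 mg/kg, low endotoxin) in DMSO:Tween 80:saline 1:1:8 on day 0. Controls received vehicle or OVA alone; 5–8 mice/group. Serum OVA-specific IgG, IgG1 and IgG2b measured by ELISA on day 14. Mean ± SD; one-way ANOVA with Tukey test.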
For orientation: In an ELISA, binding on a coated surface is turned into a signal by an enzyme label.

In test [3] the test system is Mus musculus. Kind of test: Immuno-adjuvant activity in C57BL/6J mouse assessed as increase in level of OVA specific Goat Anti-Mouse IgG1-HRP antibody at 10 mg/kg, IM co-treated with ovalbumin at 5 mg/kg incubated for 1 hrs measured on day 14 by ELISA. It is filed as functional, organism-based. In short, it runs like this:
as §2

In test [4] the target is Toll-like receptor 1/2 (Mus musculus, UniProt Q9EPQ1+Q9QUN7). As to the kind of experiment: Agonist activity at TLR1/TLR2 in wild type C57BL/6J mouse macrophages assessed as stimulation of TNF alpha release measured for 4 hrs by ELISA based assay. It is filed as cell-based, Macrophage. Summed up:
(§3)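 Thioglycolate-elicited peritoneal macrophages from wild type C57BL/6J mice, harvested by PBS lavage 4 d after i.p. 4% thioglycolate. Cultured in DMEM/10% FBS at 37 °C, 5% CO2, seeded at 1 × 10⁵ cells/well and exposed to graded compound concentrations for 4 h, with final DMSO ≤0.5% held constant. LPS served as positive control. Supernatant mouse TNF-α was read by ELISA. EC50 from duplicate means.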

The subject of test [5] is Mus musculus. Kind of test: Immuno-adjuvant activity in C57BL/6J mouse assessed as increase in level of OVA specific Goat Anti-Mouse IgG2b-HRP antibody at 10 mg/kg, IM co-treated with ovalbumin at 5 mg/kg incubated for 1 hrs measured on day 14 by ELISA. It is filed as functional, organism-based. Summed up: as §2
The target in test [6] is T1, Toll-like receptor 1/2. Kind of test: Agonist activity at TLR1/TLR2 in human THP-1 derived macrophages assessed as stimulation of TNF alpha release measured for 4 hrs by ELISA based assay relative to diprovocim-1. The format is cell-based. On the set-up: Activity: concentration or dose not given beside the values. The settings on record: filed as agonist. Summed up:
as §1

Test [7] concerns the target Toll-like receptor 1/2 (Mus musculus) (UniProt Q9QUN7+Q9EPQ1). Kind of test: Agonist activity at TLR1/TLR2 in wild type C57BL/6J mouse macrophages assessed as stimulation of TNF alpha release measured for 4 hrs by ELISA based assay relative to diprovocim-1. The format is cell-based. On the set-up: Activity: concentration or dose not given beside the values. The settings on record: Macrophage, filed as agonist. Summed up:
as §3

The subject of test [8] is Splenocyte. As to the kind of experiment: In vivo cytotoxicity against C57BL/6 mouse-derived splenocytes loaded with SIINFEKL peptide allografted in immunized C57BL/6J mouse at 10 mg/kg, IM on day 0 and day 28 followed by spleenocytes injection on day 7 and day 35 and measured on day 9 and 37 by flow cytometry. The format is functional, organism-based. (In general: In flow cytometry, cells or beads pass a laser one at a time.)

Test [9] concerns Peritoneal macrophage. Kind of test: Stimulation of TNF alpha release in TLR4- deficient mutant C3H/HeJ mouse peritoneal macrophage at 500 nM. The format is functional, cell-based. In short, it runs like this: (§4)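 Peritoneal macrophages from Tlr4-WT C3H/HeOuJ mice or Tlr4 P712H-mutant C3H/HeJ mice, stimulated with agonist at 500 nM. Released TNF-α measured. LPS run as positive control.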

Test [10] deals with Peritoneal macrophage. As to the kind of experiment: Stimulation of TNF alpha release in TLR4-sufficient wild type C3H/HeOuJ mouse peritoneal macrophage at 500 nM. It is filed as functional, cell-based. In short, it runs like this: as §4

The source made the active and inactive calls. No cut-off for these calls is given here.

By EC50 is commonly meant the concentration that produces a half-maximal response. Usually Emax stands for the maximal effect, on the per cent scale that the assay sets.

Sequence of Toll-like receptor 1/2 (Mus musculus, UniProt Q9EPQ1+Q9QUN7) (Q9QUN7 whole entry): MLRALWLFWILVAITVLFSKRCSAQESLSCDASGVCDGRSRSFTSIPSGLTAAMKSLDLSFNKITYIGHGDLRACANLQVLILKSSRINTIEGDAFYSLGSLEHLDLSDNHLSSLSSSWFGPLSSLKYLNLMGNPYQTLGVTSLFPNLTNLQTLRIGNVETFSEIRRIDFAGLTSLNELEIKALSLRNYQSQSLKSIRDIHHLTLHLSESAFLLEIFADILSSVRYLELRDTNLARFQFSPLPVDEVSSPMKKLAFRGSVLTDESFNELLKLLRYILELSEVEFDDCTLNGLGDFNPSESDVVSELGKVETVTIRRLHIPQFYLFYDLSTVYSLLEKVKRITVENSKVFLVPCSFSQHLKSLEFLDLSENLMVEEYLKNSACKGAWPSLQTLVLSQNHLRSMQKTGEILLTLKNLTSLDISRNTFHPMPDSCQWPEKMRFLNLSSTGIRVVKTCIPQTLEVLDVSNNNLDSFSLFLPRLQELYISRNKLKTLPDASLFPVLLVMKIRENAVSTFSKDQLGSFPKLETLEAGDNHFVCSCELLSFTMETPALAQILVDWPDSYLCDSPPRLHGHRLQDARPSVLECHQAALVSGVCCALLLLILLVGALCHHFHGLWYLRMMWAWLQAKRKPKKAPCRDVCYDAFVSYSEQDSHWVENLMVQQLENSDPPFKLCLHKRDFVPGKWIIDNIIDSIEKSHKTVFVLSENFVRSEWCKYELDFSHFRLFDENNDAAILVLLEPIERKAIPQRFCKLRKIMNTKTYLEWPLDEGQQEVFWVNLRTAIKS
Sequence of Toll-like receptor 1/2 (Mus musculus, UniProt Q9EPQ1+Q9QUN7) (Q9EPQ1 whole entry): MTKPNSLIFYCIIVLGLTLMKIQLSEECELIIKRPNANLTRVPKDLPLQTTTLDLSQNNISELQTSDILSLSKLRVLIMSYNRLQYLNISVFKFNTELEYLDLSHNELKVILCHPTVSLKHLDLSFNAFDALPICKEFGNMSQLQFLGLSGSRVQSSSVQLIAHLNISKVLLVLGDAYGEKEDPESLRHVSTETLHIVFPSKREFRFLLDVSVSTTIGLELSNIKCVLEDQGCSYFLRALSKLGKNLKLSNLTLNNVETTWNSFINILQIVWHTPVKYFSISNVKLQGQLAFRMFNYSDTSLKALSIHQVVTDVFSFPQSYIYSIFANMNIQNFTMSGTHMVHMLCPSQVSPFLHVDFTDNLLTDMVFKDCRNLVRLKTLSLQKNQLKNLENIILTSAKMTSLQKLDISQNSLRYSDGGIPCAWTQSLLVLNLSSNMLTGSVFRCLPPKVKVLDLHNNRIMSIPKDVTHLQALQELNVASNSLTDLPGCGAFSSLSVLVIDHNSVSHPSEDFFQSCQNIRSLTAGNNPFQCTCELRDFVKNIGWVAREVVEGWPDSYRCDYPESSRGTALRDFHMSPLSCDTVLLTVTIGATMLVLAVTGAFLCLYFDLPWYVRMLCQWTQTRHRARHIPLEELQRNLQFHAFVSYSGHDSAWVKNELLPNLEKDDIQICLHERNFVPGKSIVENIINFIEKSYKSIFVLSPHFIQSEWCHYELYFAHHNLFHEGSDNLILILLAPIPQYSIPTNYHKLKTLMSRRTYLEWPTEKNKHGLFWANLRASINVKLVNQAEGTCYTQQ
T1 sequence (O60603 whole entry): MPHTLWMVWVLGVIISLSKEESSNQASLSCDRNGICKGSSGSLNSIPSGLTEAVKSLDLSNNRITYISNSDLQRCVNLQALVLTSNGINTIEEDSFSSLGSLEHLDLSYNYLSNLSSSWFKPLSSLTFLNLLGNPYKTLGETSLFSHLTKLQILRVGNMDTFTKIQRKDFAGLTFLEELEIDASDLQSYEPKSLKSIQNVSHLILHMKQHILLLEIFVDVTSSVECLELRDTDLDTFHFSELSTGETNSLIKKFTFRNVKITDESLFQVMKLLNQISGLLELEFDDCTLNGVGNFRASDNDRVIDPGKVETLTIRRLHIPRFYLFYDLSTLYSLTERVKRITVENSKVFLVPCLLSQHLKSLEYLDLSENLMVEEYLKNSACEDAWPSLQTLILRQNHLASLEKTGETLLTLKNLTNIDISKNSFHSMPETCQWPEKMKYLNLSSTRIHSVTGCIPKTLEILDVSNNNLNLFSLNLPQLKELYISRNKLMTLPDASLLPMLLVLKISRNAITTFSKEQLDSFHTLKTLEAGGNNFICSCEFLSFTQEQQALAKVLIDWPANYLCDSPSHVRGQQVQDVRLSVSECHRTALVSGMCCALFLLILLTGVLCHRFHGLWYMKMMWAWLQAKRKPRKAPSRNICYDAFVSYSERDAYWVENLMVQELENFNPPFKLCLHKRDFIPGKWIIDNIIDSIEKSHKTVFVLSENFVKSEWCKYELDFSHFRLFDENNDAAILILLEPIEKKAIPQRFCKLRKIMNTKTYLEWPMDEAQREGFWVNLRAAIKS
T1 sequence (Q15399 whole entry): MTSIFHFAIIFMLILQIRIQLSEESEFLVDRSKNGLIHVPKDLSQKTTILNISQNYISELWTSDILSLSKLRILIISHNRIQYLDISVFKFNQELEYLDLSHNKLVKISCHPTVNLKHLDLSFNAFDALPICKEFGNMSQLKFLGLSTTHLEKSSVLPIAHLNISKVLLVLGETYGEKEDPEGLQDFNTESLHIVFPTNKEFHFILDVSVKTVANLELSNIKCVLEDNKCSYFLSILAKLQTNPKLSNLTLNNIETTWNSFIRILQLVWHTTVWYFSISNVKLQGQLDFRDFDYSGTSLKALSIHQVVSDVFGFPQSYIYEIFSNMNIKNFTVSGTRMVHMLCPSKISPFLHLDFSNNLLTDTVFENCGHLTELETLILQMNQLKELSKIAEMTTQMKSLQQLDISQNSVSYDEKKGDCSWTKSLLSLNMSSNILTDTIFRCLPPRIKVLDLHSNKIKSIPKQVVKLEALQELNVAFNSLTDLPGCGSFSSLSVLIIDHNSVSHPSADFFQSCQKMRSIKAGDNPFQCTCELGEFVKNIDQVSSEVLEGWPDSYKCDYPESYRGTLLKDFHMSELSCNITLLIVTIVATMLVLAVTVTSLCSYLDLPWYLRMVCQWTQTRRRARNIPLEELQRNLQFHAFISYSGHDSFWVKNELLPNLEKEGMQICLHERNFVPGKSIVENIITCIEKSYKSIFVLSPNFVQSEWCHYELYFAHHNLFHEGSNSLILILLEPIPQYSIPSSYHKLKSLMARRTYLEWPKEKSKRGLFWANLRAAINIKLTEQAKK

Turning to `CC(C)(C)OC(=O)NCC(=O)OCCCCCCCCCCCCNC(=O)[C@@H]1CN(C(=O)c2ccc(C(=O)N3C[C@@H](C(=O)N[C@H]4C[C@@H]4c4ccccc4)[C@H](C(=O)N[C@H]4C[C@@H]4c4ccccc4)C3)cc2)C[C@H]1C(=O)N[C@H]1C[C@@H]1c1ccccc1`, the EC50 in test [1] is 0.14 nM; in test [4] it was 0.75 nM. Also, the outcome in test [2], in test [3], in test [5] and in [8] was Active. In addition, the Activity in test [6] stood at 100%; in test [7], 550%.

`CCCCCCCCCCNC(=O)[C@@H]1CN(C(=O)c2ccc(C(=O)N3C[C@@H](C(=O)N[C@H]4C[C@@H]4c4ccccc4)[C@H](C(=O)N[C@H]4C[C@@H]4c4ccccc4)C3)cc2)C[C@H]1C(=O)N[C@H]1C[C@@H]1c1ccccc1`: the values for the EC50 in [1] and in test [4] were 0.1 nM and 650 nM, respectively. Moreover, the Emax worked out at 100% in test [6] and 260% in test [7].

Regarding `CCNC(=O)[C@@H]1CN(C(=O)c2ccc(C(=O)N3C[C@@H](C(=O)N[C@H]4C[C@@H]4c4ccccc4)[C@H](C(=O)N[C@H]4C[C@@H]4c4ccccc4)C3)cc2)C[C@H]1C(=O)N[C@H]1C[C@@H]1c1ccccc1`, the EC50 in test [1] is 17 nM; in [4], 360 nM. The Emax was 90% in [6] and 130% in test [7].

For the molecule `CCCCCCCCNC(=O)[C@@H]1CN(C(=O)c2ccc(C(=O)N3C[C@@H](C(=O)N[C@H]4C[C@@H]4c4ccccc4)[C@H](C(=O)N[C@H]4C[C@@H]4c4ccccc4)C3)cc2)C[C@H]1C(=O)N[C@H]1C[C@@H]1c1ccccc1`, the results for the EC50 in test [1] and in test [4] were 0.33 nM and 540 nM, respectively. Besides, the maximum response (Emax) in test [6] worked out at 100%; in test [7], 240%.

Consider `O=C(N[C@H]1C[C@@H]1c1ccccc1)[C@@H]1CN(C(=O)c2ccc(C(=O)N3C[C@@H](C(=O)N[C@H]4C[C@@H]4c4ccccc4)[C@H](C(=O)N[C@H]4C[C@@H]4c4ccccc4)C3)cc2)C[C@H]1C(=O)N[C@H]1C[C@@H]1c1ccccc1`, for which the outcome in [9], in [2], in test [3], in test [10], in test [5] and in test [8] was Active.

On to `CCCCNC(=O)[C@@H]1CN(C(=O)c2ccc(C(=O)N3C[C@@H](C(=O)N[C@H]4C[C@@H]4c4ccccc4)[C@H](C(=O)N[C@H]4C[C@@H]4c4ccccc4)C3)cc2)C[C@H]1C(=O)N[C@H]1C[C@@H]1c1ccccc1`, for which the results for the EC50 in test [1] and in [4] were 2 nM and 30 nM, respectively. Besides, the values for the Emax in test [6] and in [7] were 120% and 150%, respectively.
